The structures appear in SMILES notation.

Assay [1] deals with Ribosomal protein S6 kinase alpha-3 (Homo sapiens) (UniProt P51812). Nature of the assay: Inhibition of RSK2 at 10 uM by HTRF assay relative to control. The essentials:
(§1)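 HTRF kinase assay, one panel of kinases. Inhibitor stock 50 µM in 100% DMSO; tested at 10 µM. ATP and substrate at final levels near Km. Final buffer: 50 mM Hepes/NaOH pH 7.4, 40 µM Na3VO4, 0.005% Tween-20, 1 mM DTT, MnCl2 or MgCl2 at kinase-dependent levels. Started by adding ATP/substrate. Reaction run at room temperature, time varied by kinase. Detection mix in 50 mM Hepes pH 7.4, 0.1% BSA, 150 mM KF, incubated ≥1 h at room temperature. Activity expressed as % of uninhibited control; n=2.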

In assay [2] the target is Mitogen-activated protein kinase 8 (Homo sapiens) (UniProt P45983). In words: Inhibition of JNK1 at 10 uM by HTRF assay relative to control. The essentials: as §1
Chain of Mitogen-activated protein kinase 8 (Homo sapiens) (P45983 whole entry): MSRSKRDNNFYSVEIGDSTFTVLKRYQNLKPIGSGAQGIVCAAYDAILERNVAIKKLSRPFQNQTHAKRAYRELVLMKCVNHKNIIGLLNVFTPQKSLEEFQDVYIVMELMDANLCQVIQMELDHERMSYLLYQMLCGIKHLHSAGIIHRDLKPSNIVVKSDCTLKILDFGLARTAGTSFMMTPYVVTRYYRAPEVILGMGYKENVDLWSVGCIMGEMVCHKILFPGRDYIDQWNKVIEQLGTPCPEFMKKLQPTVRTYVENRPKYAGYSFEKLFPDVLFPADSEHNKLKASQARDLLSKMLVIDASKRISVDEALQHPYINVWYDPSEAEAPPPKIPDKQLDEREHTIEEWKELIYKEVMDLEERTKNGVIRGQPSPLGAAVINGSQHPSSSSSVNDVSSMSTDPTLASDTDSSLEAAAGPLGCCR
The target in assay [3] is Ribosomal protein S6 kinase beta-1 (Homo sapiens) (UniProt P23443). In words: Inhibition of p70S6K at 10 uM by HTRF assay relative to control. The method in brief:
as §1

In assay [4] the target is Serine/threonine-protein kinase Chk2 (Homo sapiens) (UniProt O96017). In words: Inhibition of CHK2 at 10 uM by HTRF assay relative to control. The method in brief:
as §1

Assay [5] has as its target Tyrosine-protein kinase Fes/Fps (Homo sapiens) (UniProt P07332). In words: Inhibition of FES at 10 uM by HTRF assay relative to control. The essentials: as §1
In assay [6] the target is Fibroblast growth factor receptor 1 (Homo sapiens) (UniProt P11362). In words: Inhibition of FGFR1 at 10 uM by HTRF assay relative to control. The essentials: as §1
Assay [7] deals with 3-phosphoinositide-dependent protein kinase 1 (Homo sapiens) (UniProt O15530). In words: Inhibition of PDK1 at 10 uM by HTRF assay relative to control.
Assay [8] can be described thus: Inhibition of AMPKalpha at 10 uM by HTRF assay relative to control. The method in brief: as §1
Assay [9] concerns the target T1, Inhibitor of nuclear factor kappa-B kinase subunit beta (Homo sapiens) (UniProt O14920).
T1 sequence (whole entry): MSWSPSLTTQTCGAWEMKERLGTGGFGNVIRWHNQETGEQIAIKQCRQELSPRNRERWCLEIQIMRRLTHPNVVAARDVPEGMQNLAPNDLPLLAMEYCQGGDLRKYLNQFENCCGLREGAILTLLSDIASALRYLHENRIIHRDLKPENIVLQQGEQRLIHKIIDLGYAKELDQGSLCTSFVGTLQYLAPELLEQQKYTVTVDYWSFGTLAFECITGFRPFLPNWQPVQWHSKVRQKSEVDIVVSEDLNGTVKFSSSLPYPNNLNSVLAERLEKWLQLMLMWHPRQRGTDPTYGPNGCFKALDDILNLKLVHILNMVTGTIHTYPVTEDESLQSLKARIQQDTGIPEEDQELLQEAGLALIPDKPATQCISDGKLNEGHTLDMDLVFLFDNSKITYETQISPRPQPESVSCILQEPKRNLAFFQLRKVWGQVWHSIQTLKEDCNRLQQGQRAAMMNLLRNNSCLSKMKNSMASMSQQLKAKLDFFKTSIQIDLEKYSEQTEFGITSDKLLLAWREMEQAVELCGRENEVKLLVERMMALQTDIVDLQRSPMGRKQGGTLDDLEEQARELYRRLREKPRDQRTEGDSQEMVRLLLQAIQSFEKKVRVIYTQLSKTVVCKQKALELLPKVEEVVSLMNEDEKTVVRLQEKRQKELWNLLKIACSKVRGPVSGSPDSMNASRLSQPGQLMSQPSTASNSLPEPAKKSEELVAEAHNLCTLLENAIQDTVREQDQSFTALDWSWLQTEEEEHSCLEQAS
Nature of the assay: Inhibition of IKK-beta at 10 uM by HTRF assay relative to control. The essentials:
as §1

Assay [10] has as its target High affinity nerve growth factor receptor (Homo sapiens) (UniProt P04629). Nature of the assay: Inhibition of TrkA at 10 uM by HTRF assay relative to control. The method in brief:
as §1

For assay [11], the target named is Tyrosine-protein kinase Lck (Homo sapiens) (UniProt P06239). In words: Inhibition of Lck at 10 uM by HTRF assay relative to control. The method in brief: as §1
Assay [12] has as its target Cyclin-dependent kinase 1 (Homo sapiens) (UniProt P06493). In words: Inhibition of CDK1 at 10 uM by HTRF assay relative to control. The essentials:
as §1

Assay [13] deals with MAP kinase-activated protein kinase 2 (Homo sapiens) (UniProt P49137). In words: Inhibition of MAPKAPK2 at 10 uM by HTRF assay relative to control. The essentials:
as §1

Assay [14] addresses Rho-associated protein kinase 2 (Homo sapiens) (UniProt O75116). Nature of the assay: Inhibition of ROCK2 at 10 uM by HTRF assay relative to control. The method in brief:
as §1

The target of assay [15] is Calcium/calmodulin-dependent protein kinase type II subunit alpha (Homo sapiens) (UniProt Q9UQM7). Nature of the assay: Inhibition of CaMK2alpha at 10 uM by HTRF assay relative to control. The essentials: as §1
For assay [16], the target named is T2, Serine/threonine-protein kinase Chk1 (Homo sapiens) (UniProt O14757).
T2 sequence (whole entry): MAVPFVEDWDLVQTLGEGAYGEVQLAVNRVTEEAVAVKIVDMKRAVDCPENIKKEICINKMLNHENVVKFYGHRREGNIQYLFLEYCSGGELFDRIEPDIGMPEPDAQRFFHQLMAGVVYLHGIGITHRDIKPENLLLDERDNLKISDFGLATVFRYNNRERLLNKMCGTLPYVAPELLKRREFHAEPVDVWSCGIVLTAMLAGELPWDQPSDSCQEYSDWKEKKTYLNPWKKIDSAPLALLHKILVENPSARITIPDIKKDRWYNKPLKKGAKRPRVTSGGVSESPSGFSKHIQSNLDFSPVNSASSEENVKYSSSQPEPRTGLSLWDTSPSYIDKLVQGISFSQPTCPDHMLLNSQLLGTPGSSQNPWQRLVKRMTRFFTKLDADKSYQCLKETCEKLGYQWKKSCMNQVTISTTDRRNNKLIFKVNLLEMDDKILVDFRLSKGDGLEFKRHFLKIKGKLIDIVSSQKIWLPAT
In words: Inhibition of CHK1 at 10 uM by HTRF assay relative to control. The essentials:
as §1

Assay [17] has as its target Protein kinase C gamma type (Homo sapiens) (UniProt P05129). Nature of the assay: Inhibition of PKCgamma at 10 uM by HTRF assay relative to control. The essentials:
as §1

For assay [18], the target named is Platelet-derived growth factor receptor beta (Homo sapiens) (UniProt P09619). In words: Inhibition of PDGFRbeta at 10 uM by HTRF assay relative to control. The method in brief:
as §1

The target in assay [19] is Protein kinase C alpha type (Homo sapiens) (UniProt P17252). Nature of the assay: Inhibition of PKCalpha at 10 uM by HTRF assay relative to control. The essentials: as §1
Assay [20] concerns the target Insulin-like growth factor 1 receptor (Homo sapiens) (UniProt P08069). Nature of the assay: Inhibition of IGF1R at 10 uM by HTRF assay relative to control. The essentials:
as §1

Chain of Platelet-derived growth factor receptor beta (Homo sapiens) (P09619 whole entry): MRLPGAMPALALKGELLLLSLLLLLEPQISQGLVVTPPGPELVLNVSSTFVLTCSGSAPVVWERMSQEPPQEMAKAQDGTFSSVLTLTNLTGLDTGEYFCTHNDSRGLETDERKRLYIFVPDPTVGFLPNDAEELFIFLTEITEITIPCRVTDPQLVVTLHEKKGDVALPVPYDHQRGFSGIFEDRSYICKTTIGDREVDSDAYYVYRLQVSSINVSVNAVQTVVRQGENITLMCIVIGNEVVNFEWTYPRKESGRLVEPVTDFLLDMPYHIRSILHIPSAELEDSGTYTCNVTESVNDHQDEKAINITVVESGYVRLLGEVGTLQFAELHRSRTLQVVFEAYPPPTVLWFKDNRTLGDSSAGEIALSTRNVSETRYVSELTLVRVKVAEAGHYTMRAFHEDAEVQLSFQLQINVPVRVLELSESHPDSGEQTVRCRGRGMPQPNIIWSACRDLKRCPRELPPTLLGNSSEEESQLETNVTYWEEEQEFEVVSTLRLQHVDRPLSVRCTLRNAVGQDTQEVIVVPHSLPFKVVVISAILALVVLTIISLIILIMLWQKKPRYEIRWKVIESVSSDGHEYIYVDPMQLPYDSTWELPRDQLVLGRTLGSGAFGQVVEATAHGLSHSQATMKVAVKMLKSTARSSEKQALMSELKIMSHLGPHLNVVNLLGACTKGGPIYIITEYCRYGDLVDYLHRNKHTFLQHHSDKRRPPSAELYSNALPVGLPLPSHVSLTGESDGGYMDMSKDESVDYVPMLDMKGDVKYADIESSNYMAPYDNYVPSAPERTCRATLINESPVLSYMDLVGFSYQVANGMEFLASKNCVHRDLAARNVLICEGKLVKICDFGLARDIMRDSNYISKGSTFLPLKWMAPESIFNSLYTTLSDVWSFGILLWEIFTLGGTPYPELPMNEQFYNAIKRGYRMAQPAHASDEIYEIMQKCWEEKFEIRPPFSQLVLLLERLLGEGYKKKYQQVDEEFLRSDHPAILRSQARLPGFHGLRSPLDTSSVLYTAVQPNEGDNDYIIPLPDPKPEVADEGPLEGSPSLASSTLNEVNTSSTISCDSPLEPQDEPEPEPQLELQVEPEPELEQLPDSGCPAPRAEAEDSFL
Chain of MAP kinase-activated protein kinase 2 (Homo sapiens) (P49137 whole entry, looked up): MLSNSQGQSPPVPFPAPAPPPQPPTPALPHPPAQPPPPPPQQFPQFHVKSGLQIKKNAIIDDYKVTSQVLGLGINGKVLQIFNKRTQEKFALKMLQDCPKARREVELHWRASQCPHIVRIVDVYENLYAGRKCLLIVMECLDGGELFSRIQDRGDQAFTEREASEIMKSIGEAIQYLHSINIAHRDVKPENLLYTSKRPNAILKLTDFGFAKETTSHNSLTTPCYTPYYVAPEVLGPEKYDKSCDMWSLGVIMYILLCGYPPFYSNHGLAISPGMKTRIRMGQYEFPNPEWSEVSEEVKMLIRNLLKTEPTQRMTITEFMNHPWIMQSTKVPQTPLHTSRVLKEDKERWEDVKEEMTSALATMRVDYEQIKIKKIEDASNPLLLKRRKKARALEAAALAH
Chain of Rho-associated protein kinase 2 (Homo sapiens) (O75116 whole entry, looked up): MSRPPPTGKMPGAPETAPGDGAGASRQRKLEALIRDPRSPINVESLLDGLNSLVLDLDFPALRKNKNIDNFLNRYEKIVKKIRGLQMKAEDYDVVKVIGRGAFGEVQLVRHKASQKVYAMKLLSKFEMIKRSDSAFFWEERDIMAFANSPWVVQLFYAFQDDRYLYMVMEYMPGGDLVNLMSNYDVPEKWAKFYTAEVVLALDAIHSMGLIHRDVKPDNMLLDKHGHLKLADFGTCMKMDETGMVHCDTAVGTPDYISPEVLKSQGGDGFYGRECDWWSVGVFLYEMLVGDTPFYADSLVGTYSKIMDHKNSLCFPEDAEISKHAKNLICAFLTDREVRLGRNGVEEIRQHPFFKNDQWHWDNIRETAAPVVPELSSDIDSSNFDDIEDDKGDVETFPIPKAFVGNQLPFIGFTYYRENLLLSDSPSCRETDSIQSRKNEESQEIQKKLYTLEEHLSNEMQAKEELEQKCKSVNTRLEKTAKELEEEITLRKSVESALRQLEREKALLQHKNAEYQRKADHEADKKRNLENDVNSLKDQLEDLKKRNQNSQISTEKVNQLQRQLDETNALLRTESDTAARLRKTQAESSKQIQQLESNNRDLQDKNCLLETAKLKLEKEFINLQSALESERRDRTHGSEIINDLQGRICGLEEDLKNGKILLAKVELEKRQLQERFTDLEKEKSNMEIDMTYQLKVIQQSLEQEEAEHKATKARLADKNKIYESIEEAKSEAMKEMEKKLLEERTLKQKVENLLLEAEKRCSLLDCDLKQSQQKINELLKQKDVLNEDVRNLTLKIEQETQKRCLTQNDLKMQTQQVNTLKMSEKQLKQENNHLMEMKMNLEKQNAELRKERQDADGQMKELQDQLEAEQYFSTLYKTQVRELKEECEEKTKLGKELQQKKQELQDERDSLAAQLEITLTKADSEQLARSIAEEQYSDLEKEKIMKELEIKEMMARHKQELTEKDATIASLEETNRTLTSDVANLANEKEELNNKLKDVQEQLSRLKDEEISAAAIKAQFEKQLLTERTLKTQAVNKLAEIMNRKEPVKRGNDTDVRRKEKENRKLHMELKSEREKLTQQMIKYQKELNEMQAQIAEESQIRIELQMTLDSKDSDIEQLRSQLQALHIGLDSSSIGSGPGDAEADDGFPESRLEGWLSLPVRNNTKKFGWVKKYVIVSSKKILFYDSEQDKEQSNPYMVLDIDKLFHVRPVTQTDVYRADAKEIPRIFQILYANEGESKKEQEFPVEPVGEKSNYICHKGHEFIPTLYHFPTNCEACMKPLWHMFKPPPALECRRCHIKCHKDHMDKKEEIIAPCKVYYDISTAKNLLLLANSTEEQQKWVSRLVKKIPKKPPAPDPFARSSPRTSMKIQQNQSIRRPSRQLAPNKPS
Chain of Cyclin-dependent kinase 1 (Homo sapiens) (P06493 whole entry, looked up): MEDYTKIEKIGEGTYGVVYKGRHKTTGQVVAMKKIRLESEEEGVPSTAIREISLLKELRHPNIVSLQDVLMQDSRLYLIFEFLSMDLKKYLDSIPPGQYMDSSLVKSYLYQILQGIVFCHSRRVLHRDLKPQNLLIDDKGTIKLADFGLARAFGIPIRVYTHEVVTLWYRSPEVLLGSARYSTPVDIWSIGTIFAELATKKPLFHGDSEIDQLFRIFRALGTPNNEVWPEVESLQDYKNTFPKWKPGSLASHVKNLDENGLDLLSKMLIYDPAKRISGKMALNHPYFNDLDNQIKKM

Take `Nc1nc(N2CCOCC2)cc(N2CCC(C(=O)NCCc3ccc(O)cc3)CC2)n1`: the inhibition in assay [1] is 0%; in assay [2] it was 4%; in assay [3] it was 6%; in assay [4] it was 0%; in [5] it was 6%; in assay [6], 15%. Further, the inhibition in assay [7] was 0%; in assay [8] it was 12%; in [9] it was 4%; in assay [10] it was 6%; in [11], 0%; in [12] it was 0%. Also, the inhibition in assay [13] was found to be 0%; in assay [14], 0%; in assay [15], 0%; in assay [16], 3%; in assay [17], 0%; in assay [18] it was 0%. Further, the inhibition in assay [19] and in [20] was 0% each time.
Take `O=C(c1nc(SCc2ccc(Cl)cc2)n2ccccc12)N1CCN(c2ncnc3c2CN(Cc2ccccc2)CC3)CC1`: the inhibition in assay [1] was 0%; in [2] it was 7%; in assay [3], 3%; in assay [4] it was 0%; in assay [5], 0%; in [6], 0%. Also, the inhibition was determined as 0% in [7]; 1% in assay [8]; 2% in assay [9]; 5% in assay [10]; 0% in [11]; 0% in assay [12]. Further, the inhibition amounted to 1% in assay [13]; 0% in [14]; 0% in [15]; 5% in assay [16]; 4% in assay [17]; 7% in assay [18]. Besides, the inhibition in assay [19] and in assay [20] was 0% in each case.
For `Cc1cccc(Nc2nccc(Nc3cccc(C(=O)NCc4ccc(N(C)C)cc4)c3)n2)c1`, the inhibition worked out at 5% in assay [1]; 0% in assay [2]; 9% in assay [3]; 0% in [4]; 10% in assay [5]; 20% in assay [6]. Also, the inhibition in [7] was determined as 0%; in assay [8] it was 8%; in assay [9] it was 2%; in [10], 7%; in [11], 0%; in assay [12], 0%. The inhibition in assay [13] is 4%; in [14] it was 4%; in assay [15], 0%; in assay [16], 6%; in [17] it was 0%; in [18] it was 24%. Further, the inhibition in [19] is 3%; in [20], 0%.
Consider `CN(CCc1ccccn1)C(=O)[C@@H]1CCCN1c1nccc(Nc2ccccc2)n1`, for which the inhibition was 0% in assay [1]; 0% in [2]; 12% in [3]; 3% in assay [4]; 8% in [5]; 0% in [6]. Also, the inhibition in [7] was 0%; in [8] it was 0%; in assay [9], 0%; in assay [10], 8%; in [11] it was 0%; in [12], 0%. The inhibition in assay [13] was 0%; in [14], 0%; in assay [15], 1%; in [16], 1%; in [17], 6%; in assay [18], 5%. Also, the inhibition was determined as 1% in [19] and 0% in assay [20].
As to `CN(CCCn1ccnc1)C(=O)[C@@H]1CCCN1c1nccc(Nc2ccccc2)n1`, the inhibition in assay [1] stood at 0%; in assay [2], 0%; in assay [3] it was 6%; in assay [4] it was 5%; in [5], 1%; in [6] it was 0%. The inhibition is 1% in assay [7]; 15% in assay [8]; 3% in assay [9]; 11% in [10]; 0% in assay [11]; 0% in assay [12]. Also, the inhibition in assay [13] is 2%; in assay [14] it was 1%; in [15], 0%; in assay [16], 0%; in assay [17], 0%; in [18], 11%. Besides, the inhibition in [19] and in assay [20] was 0% each time.
For the molecule `CN(CCc1ccccn1)C(=O)c1cccc(Nc2nccc(Nc3ccc4ncsc4c3)n2)c1`, the inhibition in [1] worked out at 35%; in assay [2], 70%; in assay [3], 19%; in assay [4] it was 7%; in assay [5], 51%; in assay [6] it was 80%. In addition, the inhibition was found to be 0% in assay [7]; 16% in assay [8]; 36% in [9]; 56% in assay [10]; 37% in [11]; 0% in assay [12]. Also, the inhibition in [13] was 1%; in assay [14], 7%; in assay [15], 0%; in [16] it was 0%; in assay [17], 27%; in assay [18], 91%. Further, the figures for the inhibition in assay [19] and in [20] were 5% and 50%, respectively.
In the case of `Cc1cccc(N(C)c2cc(Nc3cccc(C(=O)NCCCn4ccnc4)c3)ncn2)c1`, the inhibition amounted to 0% in [1]; 24% in assay [2]; 8% in [3]; 0% in assay [4]; 22% in [5]; 5% in assay [6]. Besides, the inhibition in [7] was found to be 0%; in assay [8] it was 5%; in assay [9], 0%; in assay [10], 7%; in assay [11], 24%; in assay [12] it was 0%. Further, the inhibition in assay [13] turned out to be 0%; in assay [14] it was 0%; in assay [15] it was 0%; in assay [16], 0%; in [17], 2%; in assay [18], 37%. The inhibition in [19] came out at 7%; in assay [20], 0%.
Take `Cc1cccc(Oc2ccnc(N3CCC[C@H]3C(=O)NCCCn3ccnc3)n2)c1`: the inhibition in [1] stood at 0%; in assay [2], 0%; in [3], 7%; in assay [4], 0%; in [5], 2%; in assay [6], 1%. Also, the inhibition in assay [7] amounted to 1%; in assay [8], 9%; in [9], 2%; in [10], 7%; in assay [11] it was 0%; in [12], 0%. The inhibition turned out to be 2% in assay [13]; 0% in assay [14]; 0% in [15]; 3% in assay [16]; 1% in assay [17]; 7% in assay [18]. For the same molecule, the inhibition turned out to be 0% in [19] and 8% in [20].
